In ChEMBL document CHEMBL1157100, “The alkyl-connected 2-amino-6-vinylpurine (AVP) crosslinking agent for improved selectivity to the cytosine base in RNA” (Bioorg Med Chem, 2010):
Calls of active or inactive are those of the source. No cut-off for these calls is given here.

Key:
Assay type in all cases: nucleic-acid assay
Nucleic Acid [1] = test: Binding affinity to FAM-tagged 27 mer RNA hairpin loop assessed as crosslinking at 10 uM by PAGE
Method in brief: (§1)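 Reactive ODN at 10 µM with 1 µM FAM-labeled target DNA or RNA in 100 mM NaCl, 50 mM MES pH 5 plus RNase OUT, mixed at 0 °C and then incubated at 37 °C. Reactions were stopped at set times with formamide/EDTA/bromophenol blue buffer. Products were resolved on 15% denaturing polyacrylamide gel with 7 M urea, and FAM band intensities were quantified to give crosslinking yield.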

Nucleic Acid [2] = test: Binding affinity to FAM-tagged r-(CAAGCGGAGAAAYUAAUUGCGGGUCGC)-RNA assessed as crosslinking at 10 uM by alkylation method; method in brief: as §1
Nucleic Acid [3] = test: Binding affinity to r-(ACGUGAAUUGUUCAACAGUAUGGGCAU)-RNA assessed as melting temperature at 1.5 uM by UV-visible spectrophotometry
Method in brief: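 Each strand at 1.5 µM: ODN plus complementary 27-mer RNA in 100 mM NaCl, 50 mM MES pH 5. Samples were heated at 85 °C for 10 min and cooled slowly. Melting curves were recorded at 260 nm while warming 20 to 80 °C at 1.0 °C/min to obtain Tm.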

Structure (SMILES)	Activity (Nucleic Acid [1])	Activity (Nucleic Acid [2])	Tm (Nucleic Acid [3])
CSCCc1nc(N)nc2c1ncn2CC[C@H]1C[C@H](OP(=O)(O)OC[C@H]2O[C@@H](n3cc(C)c(=O)[nH]c3=O)C[C@@H]2OP(=O)(O)OC[C@H]2O[C@@H](n3cnc4c(N)ncnc43)[C@H](O)[C@@H]2OP(=O)(O)OC[C@H]2O[C@@H](n3cc(C)c(=O)[nH]c3=O)C[C@@H]2OP(CCC#N)N(C(C)C)C(C)C)[C@@H](COP(=O)(O)O[C@H]2C[C@H](n3cc(C)c(=O)[nH]c3=O)O[C@@H]2COP(=O)(O)O[C@H]2C[C@H](n3cc(C)c(=O)[nH]c3=O)O[C@@H]2COP(=O)(O)O[C@H]2[C@@H](O)[C@H](n3cnc4c(N)ncnc43)O[C@@H]2COP(=O)(O)O[C@H]2[C@@H](O)[C@H](n3cnc4c(N)ncnc43)O[C@@H]2COP(=O)(O)O[C@H]2[C@@H](O)[C@H](n3cnc4c(N)ncnc43)O[C@@H]2COP(=O)(O)O[C@H]2[C@@H](O)[C@H](n3ccc(N)nc3=O)O[C@@H]2COP(=O)(O)O[C@H]2C[C@H](n3cc(C)c(=O)[nH]c3=O)O[C@@H]2COP(=O)(O)O[C@H]2[C@@H](O)[C@H](n3cnc4c(N)ncnc43)O[C@@H]2COP(=O)(O)O[C@H]2[C@@H](O)[C@H](n3cnc4c(=O)[nH]c(N)nc43)O[C@@H]2COP(=O)(O)O[C@H]2C[C@H](n3cc(C)c(=O)[nH]c3=O)O[C@@H]2COP(=O)(O)O[C@H]2[C@@H](O)[C@H](n3ccc(N)nc3=O)O[C@@H]2COP(=O)(O)O[C@H]2[C@@H](O)[C@H](n3cnc4c(N)ncnc43)O[C@@H]2COP(=O)(O)O[C@H]2C[C@H](n3cc(C)c(=O)[nH]c3=O)O[C@@H]2COP(=O)(O)O[C@H]2[C@@H](O)[C@H](n3cnc4c(N)ncnc43)O[C@@H]2COP(=O)(O)O[C@H]2C[C@H](n3cc(C)c(=O)[nH]c3=O)O[C@@H]2CO)O1 (some centres not stated)	Active	–	–
CSCCc1nc(N)nc2c1ncn2CC[C@H]1C[C@H](OP(=O)(O)OC[C@H]2O[C@@H](n3cc(C)c(=O)[nH]c3=O)C[C@@H]2OP(=O)(O)OC[C@H]2O[C@@H](n3cc(C)c(=O)[nH]c3=O)C[C@@H]2OP(=O)(O)OC[C@H]2O[C@@H](n3cnc4c(=O)[nH]c(N)nc43)[C@H](O)[C@@H]2OP(=O)(O)OC[C@H]2O[C@@H](n3cnc4c(N)ncnc43)[C@H](O)[C@@H]2OP(=O)(O)OC[C@H]2O[C@@H](n3cnc4c(=O)[nH]c(N)nc43)[C@H](O)[C@@H]2OP(=O)(O)OC[C@H]2O[C@@H](n3ccc(N)nc3=O)[C@H](O)[C@@H]2OP(=O)(O)OC[C@H]2O[C@@H](n3cnc4c(N)ncnc43)[C@H](O)[C@@H]2OP(=O)(O)OC[C@H]2O[C@@H](n3cnc4c(N)ncnc43)[C@H](O)[C@@H]2OP(=O)(O)OC[C@H]2O[C@@H](n3cc(C)c(=O)[nH]c3=O)C[C@@H]2OP(CCC#N)N(C(C)C)C(C)C)[C@@H](COP(=O)(O)O[C@H]2C[C@H](n3cc(C)c(=O)[nH]c3=O)O[C@@H]2COP(=O)(O)O[C@H]2[C@@H](O)[C@H](n3ccc(N)nc3=O)O[C@@H]2COP(=O)(O)O[C@H]2[C@@H](O)[C@H](n3cnc4c(N)ncnc43)O[C@@H]2COP(=O)(O)O[C@H]2C[C@H](n3cc(C)c(=O)[nH]c3=O)O[C@@H]2COP(=O)(O)O[C@H]2[C@@H](O)[C@H](n3cnc4c(N)ncnc43)O[C@@H]2COP(=O)(O)O[C@H]2[C@@H](O)[C@H](n3ccc(N)nc3=O)O[C@@H]2COP(=O)(O)O[C@H]2[C@@H](O)[C@H](n3ccc(N)nc3=O)O[C@@H]2COP(=O)(O)O[C@H]2[C@@H](O)[C@H](n3ccc(N)nc3=O)O[C@@H]2COP(=O)(O)O[C@H]2[C@@H](O)[C@H](n3cnc4c(=O)[nH]c(N)nc43)O[C@@H]2COP(=O)(O)O[C@H]2C[C@H](n3cc(C)c(=O)[nH]c3=O)O[C@@H]2COP(=O)(O)O[C@H]2[C@@H](O)[C@H](n3cnc4c(N)ncnc43)O[C@@H]2CO)O1 (some centres not stated)	–	inactive	49.7 °C
Cc1cn([C@H]2C[C@H](OP(CCC#N)N(C(C)C)C(C)C)[C@@H](COP(=O)(O)O[C@H]3[C@@H](O)[C@H](n4cnc5c(N)ncnc54)O[C@@H]3COP(=O)(O)O[C@H]3[C@@H](O)[C@H](n4cnc5c(N)ncnc54)O[C@@H]3COP(=O)(O)O[C@H]3[C@@H](O)[C@H](n4ccc(N)nc4=O)O[C@@H]3COP(=O)(O)O[C@H]3[C@@H](O)[C@H](n4cnc5c(=O)[nH]c(N)nc54)O[C@@H]3COP(=O)(O)O[C@H]3[C@@H](O)[C@H](n4cnc5c(N)ncnc54)O[C@@H]3COP(=O)(O)O[C@H]3[C@@H](O)[C@H](n4cnc5c(=O)[nH]c(N)nc54)O[C@@H]3COP(=O)(O)O[C@H]3C[C@H](n4cc(C)c(=O)[nH]c4=O)O[C@@H]3COP(=O)(O)O[C@H]3C[C@H](n4cc(C)c(=O)[nH]c4=O)O[C@@H]3COP(=O)(O)O[C@H]3[C@@H](O)[C@H](n4cnc5c(=O)[nH]c(N)nc54)O[C@@H]3COP(=O)(O)O[C@H]3C[C@H](n4cc(C)c(=O)[nH]c4=O)O[C@@H]3COP(=O)(O)O[C@H]3[C@@H](O)[C@H](n4ccc(N)nc4=O)O[C@@H]3COP(=O)(O)O[C@H]3[C@@H](O)[C@H](n4cnc5c(N)ncnc54)O[C@@H]3COP(=O)(O)O[C@H]3C[C@H](n4cc(C)c(=O)[nH]c4=O)O[C@@H]3COP(=O)(O)O[C@H]3[C@@H](O)[C@H](n4cnc5c(N)ncnc54)O[C@@H]3COP(=O)(O)O[C@H]3[C@@H](O)[C@H](n4ccc(N)nc4=O)O[C@@H]3COP(=O)(O)O[C@H]3[C@@H](O)[C@H](n4ccc(N)nc4=O)O[C@@H]3COP(=O)(O)O[C@H]3[C@@H](O)[C@H](n4ccc(N)nc4=O)O[C@@H]3COP(=O)(O)O[C@H]3[C@@H](O)[C@H](n4cnc5c(=O)[nH]c(N)nc54)O[C@@H]3COP(=O)(O)O[C@H]3C[C@H](n4cc(C)c(=O)[nH]c4=O)O[C@@H]3COP(=O)(O)O[C@H]3[C@@H](O)[C@H](n4cnc5c(N)ncnc54)O[C@@H]3CO)O2)c(=O)[nH]c1=O (some centres not stated)	–	–	64.1 °C
CSCCc1nc(N)nc2c1ncn2[C@H]1C[C@H](OP(=O)(O)OC[C@H]2O[C@@H](n3cc(C)c(=O)[nH]c3=O)C[C@@H]2OP(=O)(O)OC[C@H]2O[C@@H](n3cnc4c(N)ncnc43)[C@H](O)[C@@H]2OP(=O)(O)OC[C@H]2O[C@@H](n3cc(C)c(=O)[nH]c3=O)C[C@@H]2OP(CCC#N)N(C(C)C)C(C)C)[C@@H](COP(=O)(O)O[C@H]2C[C@H](n3cc(C)c(=O)[nH]c3=O)O[C@@H]2COP(=O)(O)O[C@H]2C[C@H](n3cc(C)c(=O)[nH]c3=O)O[C@@H]2COP(=O)(O)O[C@H]2[C@@H](O)[C@H](n3cnc4c(N)ncnc43)O[C@@H]2COP(=O)(O)O[C@H]2[C@@H](O)[C@H](n3cnc4c(N)ncnc43)O[C@@H]2COP(=O)(O)O[C@H]2[C@@H](O)[C@H](n3cnc4c(N)ncnc43)O[C@@H]2COP(=O)(O)O[C@H]2[C@@H](O)[C@H](n3ccc(N)nc3=O)O[C@@H]2COP(=O)(O)O[C@H]2C[C@H](n3cc(C)c(=O)[nH]c3=O)O[C@@H]2COP(=O)(O)O[C@H]2[C@@H](O)[C@H](n3cnc4c(N)ncnc43)O[C@@H]2COP(=O)(O)O[C@H]2[C@@H](O)[C@H](n3cnc4c(=O)[nH]c(N)nc43)O[C@@H]2COP(=O)(O)O[C@H]2C[C@H](n3cc(C)c(=O)[nH]c3=O)O[C@@H]2COP(=O)(O)O[C@H]2[C@@H](O)[C@H](n3ccc(N)nc3=O)O[C@@H]2COP(=O)(O)O[C@H]2[C@@H](O)[C@H](n3cnc4c(N)ncnc43)O[C@@H]2COP(=O)(O)O[C@H]2C[C@H](n3cc(C)c(=O)[nH]c3=O)O[C@@H]2COP(=O)(O)O[C@H]2[C@@H](O)[C@H](n3cnc4c(N)ncnc43)O[C@@H]2COP(=O)(O)O[C@H]2C[C@H](n3cc(C)c(=O)[nH]c3=O)O[C@@H]2CO)O1 (some centres not stated)	inactive	–	–
CSCCc1nc(N)nc2c1ncn2[C@H]1C[C@H](OP(=O)(O)OC[C@H]2O[C@@H](n3cc(C)c(=O)[nH]c3=O)C[C@@H]2OP(=O)(O)OC[C@H]2O[C@@H](n3cc(C)c(=O)[nH]c3=O)C[C@@H]2OP(=O)(O)OC[C@H]2O[C@@H](n3cnc4c(=O)[nH]c(N)nc43)[C@H](O)[C@@H]2OP(=O)(O)OC[C@H]2O[C@@H](n3cnc4c(N)ncnc43)[C@H](O)[C@@H]2OP(=O)(O)OC[C@H]2O[C@@H](n3cnc4c(=O)[nH]c(N)nc43)[C@H](O)[C@@H]2OP(=O)(O)OC[C@H]2O[C@@H](n3ccc(N)nc3=O)[C@H](O)[C@@H]2OP(=O)(O)OC[C@H]2O[C@@H](n3cnc4c(N)ncnc43)[C@H](O)[C@@H]2OP(=O)(O)OC[C@H]2O[C@@H](n3cnc4c(N)ncnc43)[C@H](O)[C@@H]2OP(=O)(O)OC[C@H]2O[C@@H](n3cc(C)c(=O)[nH]c3=O)C[C@@H]2OP(CCC#N)N(C(C)C)C(C)C)[C@@H](COP(=O)(O)O[C@H]2C[C@H](n3cc(C)c(=O)[nH]c3=O)O[C@@H]2COP(=O)(O)O[C@H]2[C@@H](O)[C@H](n3ccc(N)nc3=O)O[C@@H]2COP(=O)(O)O[C@H]2[C@@H](O)[C@H](n3cnc4c(N)ncnc43)O[C@@H]2COP(=O)(O)O[C@H]2C[C@H](n3cc(C)c(=O)[nH]c3=O)O[C@@H]2COP(=O)(O)O[C@H]2[C@@H](O)[C@H](n3cnc4c(N)ncnc43)O[C@@H]2COP(=O)(O)O[C@H]2[C@@H](O)[C@H](n3ccc(N)nc3=O)O[C@@H]2COP(=O)(O)O[C@H]2[C@@H](O)[C@H](n3ccc(N)nc3=O)O[C@@H]2COP(=O)(O)O[C@H]2[C@@H](O)[C@H](n3ccc(N)nc3=O)O[C@@H]2COP(=O)(O)O[C@H]2[C@@H](O)[C@H](n3cnc4c(=O)[nH]c(N)nc43)O[C@@H]2COP(=O)(O)O[C@H]2C[C@H](n3cc(C)c(=O)[nH]c3=O)O[C@@H]2COP(=O)(O)O[C@H]2[C@@H](O)[C@H](n3cnc4c(N)ncnc43)O[C@@H]2CO)O1 (some centres not stated)	–	inactive	53.3 °C
